Bioassay records as filed in PubChem.
GSIS activator – primary screen for activators of insulin secretion dependent on glucose, INS-1E cells, GLuc reporter luminescence | INS-1E GLuc reporter insulin secretion, 2-3 h | activation, % at 16.6 µM | 0.61% of 370,000 active | AID 743287;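 active means lowest replicate activation of at least 40%, so every replicate reaches that level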
PAX8 reporter – inhibitors of PAX8 transcriptional activity in RMG-I cells. inhibition, % at 12.6 µM. 1.2% of 360,000 active. RMG-I TPO-luciferase reporter, SteadyGlo, 24 h;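 active means mean replicate inhibition at least 60% with every replicate also reaching 60%; inconclusive means only one of the two criteria is met; inactive means mean below 60% and not all replicates reaching 60%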;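 further: luciferase light reporting Pax8 driven TPO promoter activity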
XiGFP reactiv – reactivates the inactive X chromosome in mouse fibroblasts. XiGFP mouse fibroblasts, % GFP-positive cells imaging, 3 d; cells co-treated with 5-aza-dC sensitizer; scaled so ellipticine positive control = 100%. activation, % at 7.58 µM. 0.055% of 360,000 active. AID 743238;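 active means mean normalized replicate activation at least 10% and every replicate at or above 10%; inconclusive means only one of the two criteria met; inactive means mean below 10% and not all replicates reach 10%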
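Assay system – SV40-immortalized XiGFP fibroblast cells, line 68-5-11 · Buffer or medium – DMEM supplemented with 5-aza-dC as sensitizing agent · Dosing – one concentration, pinned · Benchmarks – positive control ellipticine, 6 µM final · Times – 3 days compound exposure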
PGC1a acetyl inh – modulators of PGC1a acetylation; 0.17% of 350,000 active; U2OS PGC1a acetylation, AlphaScreen anti-acetyl-lysine; with virally co-expressed GCN5 acetyltransferase; inhibition, % at 15.6 µM; AID 651687;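 active means every replicate shows inhibition of at least 40%; inconclusive means mean inhibition at least 40% but some replicate below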
EWS-Fli inh – blocks EWS/Fli oncoprotein-driven transcription; A673 NR0B1-luciferase reporter, viability-normalised; inhibition, % at 12.6 µM; 0.67% of 350,000 active; AID 651661;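 active means mean inhibition of at least 50% after viability correction, with every replicate also passing that limit; inconclusive means mean reaches 50% but only one of two replicates passes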;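 further: firefly luciferase signal divided by Alamar Blue viability fluorescence both relative to DMSO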
MLL AF4-AF9 inh – inhibitors of human MLL-AF4/AF9 interaction; P42568; AlphaScreen, biotin-AF4 peptide binding to FLAG-AF9; inhibition, % at 10 µM; 0.47% of 350,000 active; AID 651704;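 active means every replicate reaching a set inhibition limit, whatever the replicate mean, cut at about 25% in these data; inconclusive means mean inhibition reaches that limit but some replicates miss it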
Target sequence (P42568 whole entry, looked up): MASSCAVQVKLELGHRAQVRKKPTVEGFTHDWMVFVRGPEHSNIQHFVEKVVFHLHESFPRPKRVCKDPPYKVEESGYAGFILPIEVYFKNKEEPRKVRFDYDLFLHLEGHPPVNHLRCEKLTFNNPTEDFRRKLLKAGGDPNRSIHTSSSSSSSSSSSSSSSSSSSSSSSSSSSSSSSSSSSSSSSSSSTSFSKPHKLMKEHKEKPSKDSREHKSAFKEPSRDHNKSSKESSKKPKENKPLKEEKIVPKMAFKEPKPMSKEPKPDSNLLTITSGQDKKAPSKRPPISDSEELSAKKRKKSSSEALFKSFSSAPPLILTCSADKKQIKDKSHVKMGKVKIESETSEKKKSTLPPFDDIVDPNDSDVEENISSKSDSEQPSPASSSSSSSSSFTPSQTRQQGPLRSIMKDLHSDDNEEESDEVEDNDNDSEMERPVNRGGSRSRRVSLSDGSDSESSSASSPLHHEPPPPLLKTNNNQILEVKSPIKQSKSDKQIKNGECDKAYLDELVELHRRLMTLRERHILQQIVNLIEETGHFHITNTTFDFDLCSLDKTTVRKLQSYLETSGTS
Numbers stand for hits; . = inactive; ? = inconclusive; / = no result given; ! = a repeat was not active. Shown are actives, neighbours in structure and some others; about 2.1% of the full set was active somewhere.

SMILES | GSIS activator | PAX8 reporter | XiGFP reactiv | PGC1a acetyl inh | EWS-Fli inh | MLL AF4-AF9 inh
C[C@H](CO)N1C[C@H](C)[C@H](CN(C)C(=O)NC2CCCCC2)Oc2ccc(NC(=O)Nc3cccc4ccccc34)cc2C1=O | . | . | . | . | . | .
C[C@@H]1CCCCO[C@H](CN(C)Cc2ccc(C(F)(F)F)cc2)[C@@H](C)CN([C@H](C)CO)C(=O)c2cc(NS(=O)(=O)c3ccc(Cl)cc3)ccc2O1 | . | . | . | . | . | .
O=C(CCCN1C(=O)/C(=C/c2ccccc2Cl)SC1=S)NNC(=O)c1ccncc1 | . | . | . | / | ? | .
Cc1ccccc1N(Cc1cc(=O)[nH]c2ccccc12)C(=O)CCl | . | 82.7 | . | / | . | .
COc1ccc(/C=N/NS(=O)(=O)c2ccccc2)cc1OC | 71 | . | . | . | . | .
COc1ccc(Nc2ccc3c(c2)=NC2(CCCCC2)[N+]=3[O-])cc1 | . | 75 | / | . | / | /
COc1ccc(NC(=O)CSc2ccccc2)c(OC)c1 | / | / | / | . | / | /
C[C@H]1CN([C@@H](C)CO)C(=O)c2cc(NC(=O)Nc3cccc4ccccc34)ccc2O[C@H]1CN(C)S(=O)(=O)c1ccc(F)cc1 | . | . | . | . | . | .
COc1ccc2c3c([nH]c2c1)[C@H](CO)N(C(C)=O)CC31CCN(Cc2cc(-c3ccccc3)on2)CC1 | . | . | . | . | . | 30
Cc1ccccc1CSc1nnc(-c2ccco2)n1Cc1ccco1 | . | / | / | 98.7 | / | /
Cc1ccc(S(=O)(=O)c2ncccc2[N+](=O)[O-])cc1 | 65 | 109 | . | / | . | .
N#Cc1ccc2nc(-c3ccc(CN4CCC(c5nc6ccccc6[nH]5)CC4)cc3)c(-c3ccccc3)nc2c1 | . | 78 | . | / | . | .
Cc1ccc(OCC(=O)NNC(=O)CCC(=O)Nc2ccc(C)cc2C)cc1 | 57.3 | / | / | . | / | /
O=C(CN1CCOCC1)N[C@H]1CC[C@@H](CCNC(=O)C2CCC2)O[C@H]1CO | . | . | . | . | . | .
O=C(Cc1ccccc1)N1CC[C@@H]2[C@H]1c1cc(-c3ccccc3)ccc1N[C@@H]2CO | . | 62 | . | . | . | .
COc1ccccc1NC(=O)/C=C1\SCC(=O)N1C | . | . | . | 93 | . | .
Clc1nc(Cl)c2ncn(-c3ccccc3)c2n1 | . | . | . | . | . | .
COc1cc(OC)c2c(=O)c(OC)c(-c3ccc(OC)c(OC)c3)oc2c1 | / | / | / | . | / | /
O=[N+]([O-])c1ccc(/C=C/c2ccc3ccccc3n2)cc1 | . | . | . | . | 59 | .
CCn1c2ccccc2c2cc(/C=N/n3cnnc3)ccc21 | / | / | / | . | / | /
Cc1cc(Cl)ccc1C(=O)C1CCCN(C(=O)c2n[nH]c3c2CCCC3)C1 (centres undefined) | . | . | . | . | . | .
COc1ccc(/C=N/Nc2cc(C)nc3ccc(OC)cc23)c(OC)c1 | . | 87.1 | . | / | 66.5 | .
CCCCOc1ccc(-c2nnn(CC(=O)c3c[nH]c4ccccc34)n2)cc1 | 94.1 | . | / | . | / | /
CCCn1c2ccccc2c2nc3ccccc3nc21 | / | . | / | . | / | /
C[C@@H]1CN([C@H](C)CO)C(=O)c2cc(NS(=O)(=O)c3ccc(Cl)cc3)ccc2O[C@@H](C)CCCCO[C@H]1CN(C)Cc1ccc2c(c1)OCO2 | . | 90! | . | . | . | .
SMILES | GSIS activator | PAX8 reporter | XiGFP reactiv | PGC1a acetyl inh | EWS-Fli inh | MLL AF4-AF9 inh
COC(=O)c1cc(OC)c(OC)cc1NC(=S)Nc1cc(Cl)ccc1OC | . | 77.9 | . | / | . | .
Cc1cc(N2CCN(C)CC2)nc2ccc(NC(=S)N3CCCCC3)cc12 | . | . | . | . | . | .
CN(CC(=O)Nc1cccc(F)c1)C(=O)CCCc1cccs1 | / | 96.8 | . | / | . | .
CO[C@@H]1CN(C)C(=O)c2cc(NC(=O)Nc3ccc4c(c3)OCO4)ccc2OC[C@H](C)NC[C@@H]1C | . | . | . | . | . | .
Cc1ccc(S(=O)(=O)N(C)C[C@@H]2Oc3c(NS(=O)(=O)c4ccc(Cl)cc4)cccc3C(=O)N([C@H](C)CO)C[C@@H]2C)cc1 | . | . | . | . | . | .
C[C@@H]1CCCCO[C@@H](CN(C)Cc2ccc(Cl)c(Cl)c2)[C@H](C)CN([C@H](C)CO)C(=O)c2cc(NC(=O)CCC(F)(F)F)ccc2O1 | . | . | . | . | . | .
CN(Cc1cc(Cl)cc(Cl)c1)CC(C(=O)c1ccccc1)c1ccccc1 (centres undefined) | . | 79 | . | . | . | .
N#C[C@H]1[C@@H](c2ccccc2-c2ccc(F)cc2)[C@@H](CO)N1C(=O)NC1CCCC1 | . | / | . | . | . | .
Cc1ccc(-c2nnc(SCC(=O)Nc3ccccc3F)o2)cc1 | . | . | . | / | 85 | .
CCCCCc1ccc(-c2ccc(/C=C/C(=O)O)cc2)nc1 | . | . | . | / | / | /
C[C@H](CO)N1C[C@H](C)[C@@H](CN(C)Cc2ccc(Cl)c(Cl)c2)Oc2ccc(NC(=O)Nc3ccc(F)cc3)cc2CC1=O | . | 84 | . | . | 63 | .
O=C(Cn1nnc(-c2ccccc2)n1)N=Nc1c(O)[nH]c2ccccc12 | 93 | . | / | . | / | /
CNC(=O)C[C@H]1CC[C@H]2[C@@H](COc3ccc(NC(=O)CN(C)C)cc3C(=O)N2C)O1 | . | / | . | / | / | /
O=C1CN(c2nc3ccccc3n3cnnc23)CC(=O)N1CCc1ccccc1 | / | . | . | . | . | 25.2
COc1cc(C2C3=C(COC3=O)Oc3cc4c(cc32)OCO4)ccc1OC(C)=O (centres undefined) | . | . | . | . | . | .
COc1ccc(NC(=O)N(C)C[C@@H]2Oc3ccc(NS(=O)(=O)c4ccc(C)cc4)cc3CC(=O)N([C@H](C)CO)C[C@H]2C)cc1 | . | . | . | . | . | /
O=[N+]([O-])c1cc(-c2ncccn2)c([N+](=O)[O-])s1 | . | . | . | 60.7 | 60.5 | .
COc1ccc(S(=O)(=O)NCc2ccccn2)cc1NC(=O)c1ccccc1C | . | . | . | . | 60 | .
CC(C)(C)c1cc(NCCCn2ccnc2)n2ncc(-c3ccc(Cl)cc3)c2n1 | 817 | / | / | . | / | /
O=C(Cc1ccccc1)N1C[C@H]2[C@@H](c3ccccc31)[C@H](CO)N2C(=O)Nc1ccc(F)cc1 | . | . | . | . | . | /
NS(=O)(=O)c1ccc(N/N=C2/CCCCC2C2CCCCC2)c([N+](=O)[O-])c1 (centres undefined) | / | . | . | / | . | 30.0
C[C@@H]1ON(C)[C@H]2C[C@H]3c4[nH]c5c(-c6ccc(F)cc6)cccc5c4CCN3C(=O)[C@@H]12 | . | . | . | / | . | /
CO[C@@H]1CN(C)C(=O)c2ccc(NC(=O)C3CC3)cc2OC[C@H](C)N(C(=O)NC(C)C)C[C@H]1C | . | . | . | . | . | .
COc1ccccc1C(=O)O/N=C(\N)c1ccccn1 | . | . | . | . | . | .
COCC(C)n1c(C)cc(C(=O)COC(=O)c2cccn2C)c1C (centres undefined) | / | . | . | . | 61.5 | .
